Test results: ChEMBL document CHEMBL5303300, “EUbOPEN Chemogenomics Library - Multiplex” (2023)
Where “and” joins values, the source holds several entries; their conditions need not be identical. Equal values may be shown once.

Legend:
Fibroblast = assay: Multiplex assay against human fibroblast; type: toxicity, cell-based; conditions: number of replicates 2
How it was run: (§1)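 Live cells carried four stains from seeding: Hoechst33342, BioTracker Green Microtubule Cytoskeleton Dye, MitoTracker Red and Annexin V Alexa Fluor 680. They were imaged on a CQ1 microscope at 37°C and 5% CO2 after compound addition. Using CellPathfinder machine-learning gating, cells were split into Hoechst high-intensity objects or normal cells, normal cells into healthy, pyknosed or fragmented nuclei, and pyknosed cells into mitotic or apoptotic; tubulin, mitochondrial-mass and membrane-permeability phenotypes are per cents of healthy-nucleus cells.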

U2OS = assay: Multiplex assay against U2OS; type: toxicity, cell-based; conditions: human, number of replicates 2; how it was run: as §1
[1] = 12 h, 1 µM, compound concentration 1 uM
[2] = 12 h, 10 µM, compound concentration 10 uM
[3] = 24 h, 1 µM, compound concentration 1 uM
[4] = 24 h, 10 µM, compound concentration 10 uM
[5] = 48 h, 1 µM, compound concentration 1 uM
[6] = 48 h, 10 µM, compound concentration 10 uM

CCC(=O)O[C@@H](OP(=O)(CCCCc1ccccc1)CC(=O)N1C[C@H](C2CCCCC2)C[C@H]1C(=O)[O-])C(C)C.[Na+] (stereo not given in full)
Population Apoptotic (%) (Fibroblast; [1]): 42% and 43%
Population Fragmented Nuclei (%) (Fibroblast; [1]): 7% and 8%
Population Healthy Nuclei (%) (Fibroblast; [1]): 69% and 71%
Population Hoechst High Intensity Objects (%) (Fibroblast; [1]): 0%
Population Membrane Permeable-Phenotype (%) (Fibroblast; [1]): 9% and 2%
Population Mitochondria Different-Phenotype (%) (Fibroblast; [1]): 0% and 2%
Population Mitotic Cells (%) (Fibroblast; [1]): 57% and 56%
Population Normal (%) (Fibroblast; [1]): 99%
Population Pyknosed Nuclei (%) (Fibroblast; [1]): 22% and 19%
Population Tubulin-Different-Phenotype (%) (Fibroblast; [1]): 11% and 9%
Total Cell Count (Fibroblast; [1]): 189 and 198
Population Fragmented Nuclei (%) (Fibroblast; [2]): 6% and 13%
Population Healthy Nuclei (%) (Fibroblast; [2]): 76% and 70%
Population Hoechst High Intensity Objects (%) (Fibroblast; [2]): 0%
Population Membrane Permeable-Phenotype (%) (Fibroblast; [2]): 5% and 2%
Population Mitochondria Different-Phenotype (%) (Fibroblast; [2]): 0%
Population Mitotic Cells (%) (Fibroblast; [2]): 45% and 82%
Population Normal (%) (Fibroblast; [2]): 100%
Population Pyknosed Nuclei (%) (Fibroblast; [2]): 16% and 15%
Population Tubulin-Different-Phenotype (%) (Fibroblast; [2]): 10% and 5%
Total Cell Count (Fibroblast; [2]): 207 and 226
Population Apoptotic (%) (Fibroblast; [3]): 50% and 45%
Population Fragmented Nuclei (%) (Fibroblast; [3]): 6% and 14%
Population Healthy Nuclei (%) (Fibroblast; [3]): 73% and 64%
Population Hoechst High Intensity Objects (%) (Fibroblast; [3]): 0%
Population Membrane Permeable-Phenotype (%) (Fibroblast; [3]): 3% and 6%
Population Mitochondria Different-Phenotype (%) (Fibroblast; [3]): 0% and 2%
Population Mitotic Cells (%) (Fibroblast; [3]): 50% and 54%
Population Normal (%) (Fibroblast; [3]): 100%
Population Pyknosed Nuclei (%) (Fibroblast; [3]): 20%
Population Tubulin-Different-Phenotype (%) (Fibroblast; [3]): 9% and 10%
Total Cell Count (Fibroblast; [3]): 178 and 215
Population Apoptotic (%) (Fibroblast; [4]): 41% and 50%
Population Fragmented Nuclei (%) (Fibroblast; [4]): 8% and 14%
Population Healthy Nuclei (%) (Fibroblast; [4]): 76% and 74%
Population Hoechst High Intensity Objects (%) (Fibroblast; [4]): 0%
Population Membrane Permeable-Phenotype (%) (Fibroblast; [4]): 5% and 1%
Population Mitochondria Different-Phenotype (%) (Fibroblast; [4]): 0%
Population Mitotic Cells (%) (Fibroblast; [4]): 58% and 50%
Population Normal (%) (Fibroblast; [4]): 99% and 100%
Population Pyknosed Nuclei (%) (Fibroblast; [4]): 15% and 11%
Population Tubulin-Different-Phenotype (%) (Fibroblast; [4]): 11% and 3%
Total Cell Count (Fibroblast; [4]): 223 and 221
Population Apoptotic (%) (Fibroblast; [5]): 68% and 61%
Population Fragmented Nuclei (%) (Fibroblast; [5]): 11% and 15%
Population Healthy Nuclei (%) (Fibroblast; [5]): 67% and 68%
Population Hoechst High Intensity Objects (%) (Fibroblast; [5]): 0%
Population Membrane Permeable-Phenotype (%) (Fibroblast; [5]): 5% and 11%
Population Mitochondria Different-Phenotype (%) (Fibroblast; [5]): 0% and 1%
Population Mitotic Cells (%) (Fibroblast; [5]): 31% and 38%
Population Normal (%) (Fibroblast; [5]): 100%
Population Pyknosed Nuclei (%) (Fibroblast; [5]): 20% and 16%
Population Tubulin-Different-Phenotype (%) (Fibroblast; [5]): 8%
Total Cell Count (Fibroblast; [5]): 183 and 213
Population Apoptotic (%) (Fibroblast; [6]): 45% and 48%
Population Fragmented Nuclei (%) (Fibroblast; [6]): 9% and 16%
Population Healthy Nuclei (%) (Fibroblast; [6]): 75% and 72%
Population Hoechst High Intensity Objects (%) (Fibroblast; [6]): 0%
Population Membrane Permeable-Phenotype (%) (Fibroblast; [6]): 4% and 1%
Population Mitochondria Different-Phenotype (%) (Fibroblast; [6]): 0%
Population Mitotic Cells (%) (Fibroblast; [6]): 54% and 52%
Population Normal (%) (Fibroblast; [6]): 99% and 100%
Population Pyknosed Nuclei (%) (Fibroblast; [6]): 14% and 10%
Population Tubulin-Different-Phenotype (%) (Fibroblast; [6]): 6% and 1%
Total Cell Count (Fibroblast; [6]): 222 and 228
Population Apoptotic (%) (U2OS; [1]): 33% and 87%
Population Healthy Nuclei (%) (U2OS; [1]): 60% and 83%
Population Hoechst High Intensity Objects (%) (U2OS; [1]): 0%
Population Membrane Permeable-Phenotype (%) (U2OS; [1]): 0% and 1%
Population Mitochondria Different-Phenotype (%) (U2OS; [1]): 0%
Population Normal (%) (U2OS; [1]): 100%
Population Pyknosed Nuclei (%) (U2OS; [1]): 6% and 12%
Population Tubulin-Different-Phenotype (%) (U2OS; [1]): 80% and 82%
Population Apoptotic (%) (U2OS; [2]): 100% and 40%
Population Healthy Nuclei (%) (U2OS; [2]): 53% and 87%
Population Hoechst High Intensity Objects (%) (U2OS; [2]): 0%
Population Membrane Permeable-Phenotype (%) (U2OS; [2]): 7% and 0%
Population Mitochondria Different-Phenotype (%) (U2OS; [2]): 7% and 0%
Population Normal (%) (U2OS; [2]): 100%
Population Pyknosed Nuclei (%) (U2OS; [2]): 7%
Population Tubulin-Different-Phenotype (%) (U2OS; [2]): 78% and 80%
Population Apoptotic (%) (U2OS; [3]): 40% and 80%
Population Healthy Nuclei (%) (U2OS; [3]): 61% and 87%
Population Hoechst High Intensity Objects (%) (U2OS; [3]): 0%
Population Membrane Permeable-Phenotype (%) (U2OS; [3]): 0%
Population Mitochondria Different-Phenotype (%) (U2OS; [3]): 0%
Population Normal (%) (U2OS; [3]): 100% and 99%
Population Pyknosed Nuclei (%) (U2OS; [3]): 8%
Population Tubulin-Different-Phenotype (%) (U2OS; [3]): 80% and 86%
Population Apoptotic (%) (U2OS; [4]): 80% and 41%
